Compound activity as filed in PubChem BioAssay.
Shown are actives, neighbours in structure and some others; about 5.1% of the full set was active somewhere.
STAT3 activator: IL-6 driven STAT3 reporter potentiators, primary screen, U3A cells, luciferase, luminescence, MLSCN library. IL-6 STAT3-luciferase reporter; 100% = signal with IL-6 EC80 alone. activation (% of control), % at 5.6 µM. 0.91% of 190,000 active. AID 871, 2007;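 active means activation above the screen-wide mean of compound activation plus 3 SD, cut at about 130% in these data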;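 further: 0% = background luminescence of wells with medium and substrate only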
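Material: STAT3-luciferase reporter U3A cells. Controls: IL-6-treated wells, 100% activation. Read-out: % activation versus median of IL-6-stimulated wells. Probe or stimulus: IL-6 stimulus at 33 ng/mL final. Timing: compound 1 h, then IL-6 6 h at 37 °C. Signal: reporter luminescence signal.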
STAT1 activator: STAT1 signaling activators, primary screen, cell-based, HTS, luciferase reporter; activation (% of control), % at 5.5 µM; 2.6% of 200,000 active; NIH 3T3 STAT1-luciferase reporter, IFN-gamma, luminescence; 100% = IFN-gamma alone, no compound;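 active means activation above the screen-wide mean activation plus 3 SD, cut at about 130% in these data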;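 further: raw ratio to IFN-gamma control signal so 100% means no change and 0% no light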
NF-kB neuron act: activators of NF-kB expression in neurons, primary screen, cell-based, HTS; human neuronal cells, NF-kB reporter expression; hits give high values; fold change at 12.5 µM; 1.6% of 190,000 active; in the data active means fold change above about 3.3
STAT1 blocker: STAT1 signaling inhibitors, primary screen, cell-based, HTS, luciferase reporter; 0.35% of 200,000 active; inhibition, % at 5.5 µM; NIH 3T3 STAT1-luciferase reporter, IFN-gamma, luminescence; AID 920, 2007;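 active means inhibition above a set limit, the mean inhibition across all tested compounds plus 3 SD, cut at about 34% in these data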;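 further: 0% = IFN-gamma with DMSO and 100% = IFN-gamma with 300 µM nifuroxazide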
APP 5'UTR act: activators of APP 5'UTR luciferase reporter, primary screen, SH-SY5Y cells; SH-SY5Y APP 5'UTR luciferase reporter, luminescence; zero percent = DMSO vehicle wells; 1% of 190,000 active; activation, % at 2 µM; AID 1276, 2008;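 active means activation above a set limit, based on mean plus 3 SD of controls, cut at about 140% in these data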
STAT3 blocker: IL-6 driven STAT3 reporter inhibitors, primary screen, U3A cells, luciferase, luminescence, MLSCN library | IL-6 STAT3-luciferase reporter; host cell line lacks STAT1 | inhibition, % at 5.5 µM | 0.89% of 190,000 active;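 active means inhibition above the mean inhibition across all screened compounds plus 3 SD, cut at about 44% in these data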;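 further: 0% = DMSO only wells and 100% = 100 µM nifuroxazide control wells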
Active calls of the source: *.

For Cc1ccc(NC(=O)c2ccccc2)s1 the results were STAT3 activator 71, STAT1 activator 116, NF-kB neuron act 6.6*, STAT1 blocker -18, APP 5'UTR act 160* and STAT3 blocker 39.
For COc1ccc(/C=C/C2=CCN(Cc3ccc(OC)cc3)CC2)cc1 the results were STAT3 activator 134*, STAT1 activator 93, NF-kB neuron act 1.2, STAT1 blocker 6, APP 5'UTR act -13 and STAT3 blocker -37.
For Cn1c(C(=O)NCC2CCCO2)cc2oc3ccccc3c21 (centres undefined) the results were STAT3 activator 87, STAT1 activator 144*, NF-kB neuron act 2.3, STAT1 blocker -49, APP 5'UTR act 117 and STAT3 blocker 20.
Cc1cccc(/C=N\NC(=O)c2ccccc2-n2cccc2)c1 was read as STAT3 activator 91, STAT1 activator 101, NF-kB neuron act 1.4, STAT1 blocker -2, APP 5'UTR act -32 and STAT3 blocker 12.
O=C(Oc1ccccc1/C=C\C(=O)c1cc2ccccc2o1)c1cccc(F)c1 was read as STAT3 activator 127, STAT1 activator 102, NF-kB neuron act 4*, STAT1 blocker -3, APP 5'UTR act 76 and STAT3 blocker -32.
Screening COc1ccc(C(=O)OCC(=O)N2CCCC2=O)c(OC)c1 returned STAT3 activator 104, STAT1 activator 139*, NF-kB neuron act 1.1, STAT1 blocker -45, APP 5'UTR act 3 and STAT3 blocker 0.
Screening CCOc1ccc(Br)cc1-c1noc(-c2cccs2)n1 returned STAT3 activator 95, STAT1 activator 100, NF-kB neuron act 1.2, STAT1 blocker -3, APP 5'UTR act 6 and STAT3 blocker 10.
O=C(Nc1ccc(F)cc1)c1cnc(-c2ccccc2)nc1-c1ccccc1 was read as STAT3 activator 100, STAT1 activator 133*, NF-kB neuron act 1.1, STAT1 blocker -37, APP 5'UTR act 4 and STAT3 blocker 7.
Screening COc1ccc(-c2cc(C(=O)N3CCCCC3)no2)cc1OC returned STAT3 activator 112, STAT1 activator 132*, NF-kB neuron act 1.9, STAT1 blocker -35, APP 5'UTR act 46 and STAT3 blocker -10.
Screening O=C(/C=C/c1nc2ccccc2s1)N1CCCCCC1 returned STAT3 activator 93, STAT1 activator 132*, NF-kB neuron act 2.6, STAT1 blocker -35, APP 5'UTR act 118 and STAT3 blocker 9.
For O=C1c2ccccc2S(=O)(=O)N1CC1CC(c2ccc(Cl)cc2)=NO1 (centres undefined) the results were STAT3 activator 100, STAT1 activator 139*, NF-kB neuron act 1.4, STAT1 blocker -43, APP 5'UTR act 100 and STAT3 blocker 4.
For COC(=O)c1ccc(COn2nnc3ccccc32)cc1 the results were STAT3 activator 89, STAT1 activator 127, NF-kB neuron act 5.4*, STAT1 blocker -29, APP 5'UTR act 200* and STAT3 blocker 21.
Screening COc1ccccc1C/C(N)=N/OC(=O)c1cccs1 returned STAT3 activator 102, STAT1 activator 99, NF-kB neuron act 0.95, STAT1 blocker 0, APP 5'UTR act 4 and STAT3 blocker 5.
COc1ccc2cc(CO)c(Cl)nc2c1 was read as STAT3 activator 99, STAT1 activator 114, NF-kB neuron act 1.8, STAT1 blocker -15, APP 5'UTR act -1 and STAT3 blocker 1.
Screening COc1ccc(Nc2nc(NN)nc(C)c2[N+](=O)[O-])cc1 returned STAT3 activator 97, STAT1 activator 96, NF-kB neuron act 0.69, STAT1 blocker 4, APP 5'UTR act -8 and STAT3 blocker 8.
For COc1ccccc1C(=O)Nc1ccc(N2CCCCC2)cc1 the results were STAT3 activator 151*, STAT1 activator 140*, NF-kB neuron act 4.9*, STAT1 blocker -43, APP 5'UTR act 168* and STAT3 blocker -61.
`CCN1C(=O)/C(=C\C=C2/C=CC=CN2CC)SC1=S` gave STAT3 activator 118, STAT1 activator 134*, NF-kB neuron act 2.2, STAT1 blocker -38, APP 5'UTR act 48 and STAT3 blocker -18.
`CC(C)NC(=O)NC(=O)COc1c(F)c(F)cc(F)c1F` gave STAT3 activator 95, STAT1 activator 93, NF-kB neuron act 1.1, STAT1 blocker 7, APP 5'UTR act 7 and STAT3 blocker 12.
For CCOC(=O)c1cnn(-c2nc3c(C)cccc3s2)c1C(F)(F)F the results were STAT3 activator 102, STAT1 activator 102, NF-kB neuron act 1.1, STAT1 blocker -2, APP 5'UTR act 8 and STAT3 blocker -2.
CCOc1cc(NC(=S)NCC2CCCO2)c(OCC)cc1NC(=O)c1ccccc1F (centres undefined) was read as STAT3 activator 98, STAT1 activator 104, NF-kB neuron act 0.49, STAT1 blocker -4, APP 5'UTR act 1 and STAT3 blocker 2.
Screening Cc1ccc(C(=O)CSc2nc3ccccc3c(=O)n2-c2ccccc2)s1 returned STAT3 activator 92, STAT1 activator 102, NF-kB neuron act 1.2, STAT1 blocker -2, APP 5'UTR act -9 and STAT3 blocker 17.
Screening CCn1nnnc1SCC(=O)c1ccc2c(c1)OCCO2 returned STAT3 activator 89, STAT1 activator 117, NF-kB neuron act 1.8, STAT1 blocker -18, APP 5'UTR act 33 and STAT3 blocker 16.
Screening CCc1nnc(NC(=O)c2oc3cc(C)c(C)cc3c2C)s1 returned STAT3 activator 91, STAT1 activator 100, NF-kB neuron act 1.4, STAT1 blocker 0, APP 5'UTR act 17 and STAT3 blocker 12.
`Clc1ccc(C2=Nn3c(nnc3-c3cccs3)SC2)cc1` gave STAT3 activator 84, STAT1 activator 98, NF-kB neuron act 1.2, STAT1 blocker -2, APP 5'UTR act -5 and STAT3 blocker 21.
CC(C)C(=O)Nc1ncc(Cc2ccccc2Cl)s1 was read as STAT3 activator 94, STAT1 activator 92, NF-kB neuron act 1.8, STAT1 blocker 7, APP 5'UTR act -15 and STAT3 blocker 10.
`c1ccc(SCc2nc(-c3cccnc3)no2)cc1` gave STAT3 activator 96, STAT1 activator 133*, NF-kB neuron act 3.1, STAT1 blocker -38, APP 5'UTR act 46 and STAT3 blocker 6.
`CCC(C)(C)C1CCC(=NNc2nc3ccccc3[nH]2)CC1` (centres undefined) gave STAT3 activator 113, STAT1 activator 123, NF-kB neuron act 0.58, STAT1 blocker -25, APP 5'UTR act 43 and STAT3 blocker -14.
